Measured values: article PMC3001191 (Cancer research, 2010)

How the values were obtained:
VEGFR2 = VEGFR2 (Homo sapiens, UniProt P35968); assay: Z'-LYTE SelectScreen kinase profiling; assay type: biochemical
CRAF = CRAF (Homo sapiens, UniProt P04049, Y340D/Y341D); assay: Z'-LYTE SelectScreen kinase profiling; assay type: biochemical
panel of 80 kinases = assay: Selectivity profile against 80 kinase panel; assay type: biochemical, human; details: 1 μM 1t
Outline: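 Each of 80 kinases was screened at a single 1 µM concentration using the commercial SelectScreen panel under the provider's protocols. Results were expressed as percent inhibition of kinase activity, and kinases inhibited by >70% were singled out.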

SRC = SRC (Homo sapiens, UniProt P12931); assay: Z'-LYTE SelectScreen kinase profiling; assay type: biochemical
Sequence of SRC (P12931 whole entry): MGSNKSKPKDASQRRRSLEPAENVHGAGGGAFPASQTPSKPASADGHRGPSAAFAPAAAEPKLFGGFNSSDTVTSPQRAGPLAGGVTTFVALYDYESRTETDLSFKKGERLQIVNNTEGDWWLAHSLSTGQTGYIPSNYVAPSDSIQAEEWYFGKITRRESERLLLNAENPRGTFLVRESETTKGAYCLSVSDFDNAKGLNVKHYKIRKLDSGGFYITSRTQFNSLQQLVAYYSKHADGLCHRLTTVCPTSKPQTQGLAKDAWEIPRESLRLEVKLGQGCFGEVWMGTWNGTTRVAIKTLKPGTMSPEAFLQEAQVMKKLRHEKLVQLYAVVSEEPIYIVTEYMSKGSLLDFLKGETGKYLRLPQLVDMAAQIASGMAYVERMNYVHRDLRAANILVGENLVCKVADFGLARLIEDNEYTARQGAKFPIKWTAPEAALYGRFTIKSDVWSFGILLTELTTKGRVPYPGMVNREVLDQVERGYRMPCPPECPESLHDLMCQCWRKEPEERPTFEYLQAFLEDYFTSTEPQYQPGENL

BRAF = BRAF (Homo sapiens, UniProt P15056); assay: Z'-LYTE SelectScreen kinase profiling; assay type: biochemical
Sequence of BRAF (P15056 whole entry): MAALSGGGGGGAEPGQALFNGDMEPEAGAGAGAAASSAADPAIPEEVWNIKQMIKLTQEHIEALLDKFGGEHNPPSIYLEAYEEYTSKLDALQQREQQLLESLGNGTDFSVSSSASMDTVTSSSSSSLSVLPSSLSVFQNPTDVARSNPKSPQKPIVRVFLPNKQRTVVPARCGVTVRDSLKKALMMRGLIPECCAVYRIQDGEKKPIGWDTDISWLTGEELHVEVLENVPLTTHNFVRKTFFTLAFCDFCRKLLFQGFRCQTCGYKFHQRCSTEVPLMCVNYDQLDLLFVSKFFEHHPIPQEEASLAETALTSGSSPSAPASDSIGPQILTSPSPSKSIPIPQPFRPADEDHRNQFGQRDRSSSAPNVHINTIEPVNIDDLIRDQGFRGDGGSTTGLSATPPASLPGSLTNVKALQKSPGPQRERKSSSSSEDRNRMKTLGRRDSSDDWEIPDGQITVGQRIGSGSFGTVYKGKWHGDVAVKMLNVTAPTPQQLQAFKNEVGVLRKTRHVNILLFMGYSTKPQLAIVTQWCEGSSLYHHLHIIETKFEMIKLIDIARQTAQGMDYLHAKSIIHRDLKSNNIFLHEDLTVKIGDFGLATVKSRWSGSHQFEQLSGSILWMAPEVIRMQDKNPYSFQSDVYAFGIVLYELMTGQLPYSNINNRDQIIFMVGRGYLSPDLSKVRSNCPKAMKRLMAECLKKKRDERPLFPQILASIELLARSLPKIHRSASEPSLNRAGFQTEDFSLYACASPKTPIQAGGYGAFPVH

[1] = test system: MEK phosphorylation in SW620 xenografts; assay: Pharmacodynamics, MEK phosphorylation in tumor xenografts; assay type: in vivo, mice; details: single p.o. dose 20 mg/kg, 4 h, KRAS mutant SW620 tumors
Outline: (§1)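 Female Crl:CD1-Foxn1nu mice (>6 weeks) were inoculated s.c. with 10^7 A375M or 7 × 10^6 SW620 cells. Tumors were grown to 50–150 mm3. Groups of 3-4 mice received one 20 mg/kg oral gavage dose or vehicle and were culled 4 h later. Tumors were snap-frozen, lysed in NP40 buffer and homogenised. Equal protein was probed by quantitative fluorescent Western blot for phospho-MEK1/2 and total MEK1.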

Pharmacokinetics in mice = assay type: in vivo; details: for concentration at 18 h: po, 10 mg/kg
Outline: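 Female BALB/cAnNCrl mice over 6 weeks old were dosed i.v. at 2 mg/kg (10 ml/kg, DMSO:Tween 20:water 10:1:89). Others received 10 mg/kg by oral gavage (10 ml/kg, DMSO:water 1:19). At 5 min (i.v. only), 15 and 30 min, and 1, 3, 6 and 18 h, 3 mice per point gave heparinized blood for plasma under isoflurane. Femoral muscle was also collected. Plasma levels were compared with the mean 5-d SRB GI50 of BRAF-mutant lines.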

PDGFRα = PDGFRα (Homo sapiens, UniProt P16234); assay: Z'-LYTE SelectScreen kinase profiling; assay type: biochemical
Sequence of PDGFRα (P16234 24-1089): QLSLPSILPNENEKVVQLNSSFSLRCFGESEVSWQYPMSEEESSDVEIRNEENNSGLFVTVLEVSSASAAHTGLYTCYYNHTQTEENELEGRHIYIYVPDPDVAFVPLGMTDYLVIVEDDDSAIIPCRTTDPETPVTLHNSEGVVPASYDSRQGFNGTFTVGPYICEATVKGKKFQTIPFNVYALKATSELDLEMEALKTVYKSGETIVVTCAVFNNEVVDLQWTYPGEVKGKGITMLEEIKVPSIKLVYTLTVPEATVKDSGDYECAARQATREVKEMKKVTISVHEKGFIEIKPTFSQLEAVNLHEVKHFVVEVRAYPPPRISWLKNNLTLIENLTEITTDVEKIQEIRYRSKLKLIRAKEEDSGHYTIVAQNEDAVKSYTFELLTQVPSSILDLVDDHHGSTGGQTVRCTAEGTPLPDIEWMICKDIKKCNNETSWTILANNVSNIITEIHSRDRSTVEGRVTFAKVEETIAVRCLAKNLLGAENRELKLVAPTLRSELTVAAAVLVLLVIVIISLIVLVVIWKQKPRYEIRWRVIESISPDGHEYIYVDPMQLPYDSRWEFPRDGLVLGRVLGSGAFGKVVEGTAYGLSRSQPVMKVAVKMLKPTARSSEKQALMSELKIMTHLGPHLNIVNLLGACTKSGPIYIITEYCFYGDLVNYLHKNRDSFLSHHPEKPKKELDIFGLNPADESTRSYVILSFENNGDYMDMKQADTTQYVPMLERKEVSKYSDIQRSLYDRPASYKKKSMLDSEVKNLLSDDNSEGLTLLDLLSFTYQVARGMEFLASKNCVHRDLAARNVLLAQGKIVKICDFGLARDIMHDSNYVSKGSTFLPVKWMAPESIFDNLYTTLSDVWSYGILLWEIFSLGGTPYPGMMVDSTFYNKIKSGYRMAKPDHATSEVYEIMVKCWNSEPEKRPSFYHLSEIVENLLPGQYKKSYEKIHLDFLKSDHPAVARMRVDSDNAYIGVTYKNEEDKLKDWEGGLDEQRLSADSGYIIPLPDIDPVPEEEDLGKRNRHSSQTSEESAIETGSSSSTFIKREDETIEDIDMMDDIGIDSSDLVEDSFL

[2] = test system: cell lines in which BRAF is wildtype; assay: SRB growth inhibition assay, cell line panel; assay type: cell-based, human; details: 5 d exposure
Outline: (§2)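 Growth inhibition was measured by sulforhodamine B across a panel of melanoma, colon and breast cancer cell lines after 5 d continuous exposure. Seeding density was optimized per line to keep growth logarithmic. Curves used 10-point dilution series in quadruplicate and were fitted to give IC50/GI50. Lines were grouped by BRAF/RAS mutation status for comparison.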

p38α = p38α (Homo sapiens, UniProt Q16539); assay: Z'-LYTE SelectScreen kinase profiling; assay type: biochemical
Sequence of p38α (Q16539 whole entry): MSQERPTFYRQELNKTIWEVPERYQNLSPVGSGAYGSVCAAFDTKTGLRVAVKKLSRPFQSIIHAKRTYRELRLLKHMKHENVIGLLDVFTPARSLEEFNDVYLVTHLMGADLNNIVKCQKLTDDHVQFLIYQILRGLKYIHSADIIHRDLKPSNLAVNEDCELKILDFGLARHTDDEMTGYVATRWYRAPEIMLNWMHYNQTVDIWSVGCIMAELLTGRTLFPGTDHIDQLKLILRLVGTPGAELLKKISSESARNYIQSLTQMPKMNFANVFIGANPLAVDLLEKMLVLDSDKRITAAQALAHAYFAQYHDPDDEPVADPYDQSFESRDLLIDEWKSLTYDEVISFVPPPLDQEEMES

[3] = test system: cancer cell lines harboring ^V600D/EBRAF mutations; assay: SRB growth inhibition assay, cell line panel; assay type: cell-based, human; details: 5 d exposure, ^V600D/EBRAF mutant lines
Outline: as §2

^V600EBRAF = ^V600EBRAF (Homo sapiens, UniProt P15056, V600E); assay: Z'-LYTE SelectScreen kinase profiling; assay type: biochemical
Sequence of ^V600EBRAF (P15056 whole entry V600E): as the sequence (P15056 whole entry) above, with V600E counted along it

SKMEL23 cells = assay: SRB growth inhibition assay, cell line panel; assay type: cell-based, human
Outline: as §2

[4] = test system: MEK and ERK phosphorylation in BRAF wild-type D35 melanoma cells; assay: Western blotting of MAPK signaling; assay type: cell-based; details: 24 h, concentrations up to 10 μM
Outline: (§3)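 Cells in DMEM with 10% FBS were exposed to a concentration series for 24 h and lysed. Lysates were blotted for phospho-MEK1/2, MEK1, phospho-ERK1/2, ERK2 and cyclin D1. Detection used Alexa Fluor 680 and 800CW secondary antibodies, with quantification on an infrared scanner.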

[5] = test system: WM266.4 (^V600DBRAF) cells; assay: DNA synthesis; assay type: cell-based, human; details: WM266.4 cells, 0.1 μM 1t for 24 h
Outline: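 Cells were grown in DMEM with 10% FBS at 37 °C in 10% CO2. They were seeded at 10^5 per well in 6-well plates and treated with 0.1 µM compound for 24 h. DNA synthesis was measured with 0.8 µCi tritiated label per well. Cells were harvested by trypsinization and an aliquot was filter-captured and scintillation-counted as for suspension cells.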

[6] = test system: ^G12VKRAS mutant human colorectal carcinoma SW620 xenografts; assay: Therapy study, xenograft growth; assay type: in vivo, mice; details: 20 mg/kg daily p.o. for 23 d
Outline: (§4)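 Female Crl:CD1-Foxn1nu mice (>6 weeks) were implanted s.c. with 10^7 A375M or 7 × 10^6 SW620 cells. Tumors grew to 50–150 mm3, and groups of 8 were assigned by stratified tumor volume. Mice received 20 mg/kg/d by gavage (10 ml/kg, DMSO:water 1:19) or vehicle, for 24 d (A375M) or 23 d (SW620). Calipers measured tumors every 3-4 d, and mean volume ± SEM was plotted.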

KIT = KIT (Homo sapiens, UniProt P10721); assay: Z'-LYTE SelectScreen kinase profiling; assay type: biochemical
FGFR1 = FGFR1 (Homo sapiens, UniProt P11362); assay: Z'-LYTE SelectScreen kinase profiling; assay type: biochemical
[7] = test system: ^V600EBRAF A375M melanoma xenografts; assay: Therapy study, xenograft growth; assay type: in vivo, mice; details: 20 mg/kg q.d. p.o. for 24 d, on completion of the experiment, p<0.05
Outline: as §4

[8] = test system: ^V600EBRAF-expressing Ba/F3 cells; assay: DNA synthesis; assay type: cell-based; details: Mus musculus, BaF3, 24 h, read-out: growth (DNA synthesis) inhibition
Outline: (§5)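 Ba/F3 lines stably expressing the mutant BRAF were cultured in RPMI1640 with 10% FBS at 37 °C in 10% CO2. Cells (1-5 × 10^4 per well) were exposed to compound for 24 h, with 0.08 µCi [3H]-thymidine added per well for the last 4 h. Cells were then captured on glass-fibre filters and washed twice with PBS and twice with methanol. Incorporated label was counted by scintillation.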

^T529N,V600EBRAF = ^T529N,V600EBRAF (Homo sapiens, UniProt P15056, T529N/V600E); assay: DELFIA kinase assay, gatekeeper mutant; assay type: biochemical; details: at up to 10 μM
Sequence of ^T529N,V600EBRAF (P15056 whole entry T529N/V600E): as the sequence (P15056 whole entry) above, with T529N, V600E counted along it
Outline: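 Full-length recombinant BRAF construct carrying the gatekeeper and activating substitutions was tested in a 96-well DELFIA assay. The assay measured direct phosphorylation of bacterially produced GST-MEK at 100 µM ATP. Reactions ran in duplicate for 45 min at 20°C, within the linear range, across an 11-concentration response curve. Each value was the mean of 3 independent assays.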

[9] = test system: MEK and ERK phosphorylation in KRAS mutant SW620 colorectal carcinoma cells; assay: Western blotting of MAPK signaling; assay type: cell-based, human; details: 24 h
Outline: as §3

PDGFRβ = PDGFRβ (Homo sapiens, UniProt P09619); assay: Z'-LYTE SelectScreen kinase profiling; assay type: biochemical
RET = RET (Homo sapiens, UniProt P07949); assay: Z'-LYTE SelectScreen kinase profiling; assay type: biochemical
[10] = test system: ^V600EBRAF mutant HT29 cells; assay: SRB growth inhibition assay, cell line panel; assay type: cell-based, human
Outline: as §2

LCK = LCK (Homo sapiens, UniProt P06239); assay: Z'-LYTE SelectScreen kinase profiling; assay type: biochemical
[11] = test system: MEK phosphorylation in A375M xenografts; assay: Pharmacodynamics, MEK phosphorylation in tumor xenografts; assay type: in vivo, mice; details: single oral dose of 20 mg/kg, 4 h, A375M tumors
Outline: as §1

VEGFR1 = VEGFR1 (Homo sapiens, UniProt P17948); assay: Z'-LYTE SelectScreen kinase profiling; assay type: biochemical
MET = MET (Homo sapiens, UniProt P08581); assay: Z'-LYTE SelectScreen kinase profiling; assay type: biochemical
COT = COT (Homo sapiens, UniProt P41279); assay: Z'-LYTE SelectScreen kinase profiling; assay type: biochemical
Sequence of COT (P41279 whole entry): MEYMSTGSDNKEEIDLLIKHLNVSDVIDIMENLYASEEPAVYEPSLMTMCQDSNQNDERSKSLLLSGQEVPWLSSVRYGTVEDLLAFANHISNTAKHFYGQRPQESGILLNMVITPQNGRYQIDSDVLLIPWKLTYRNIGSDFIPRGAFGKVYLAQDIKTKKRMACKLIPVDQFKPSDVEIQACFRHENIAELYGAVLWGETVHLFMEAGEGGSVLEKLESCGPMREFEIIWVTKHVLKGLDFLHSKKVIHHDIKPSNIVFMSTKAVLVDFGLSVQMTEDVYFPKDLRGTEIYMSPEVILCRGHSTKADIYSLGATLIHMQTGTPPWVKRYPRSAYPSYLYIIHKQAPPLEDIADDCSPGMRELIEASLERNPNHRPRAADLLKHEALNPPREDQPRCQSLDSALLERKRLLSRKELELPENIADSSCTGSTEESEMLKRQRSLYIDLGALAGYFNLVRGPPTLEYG

[12] = test system: ERK1/2 phosphorylation in WM266.4 cells; assay: Phospho-ERK cell-based ELISA; parameters: species or system human; details: cellular potency greater
SW620 cells = assay: MTS cell proliferation assay; assay type: cell-based, human; details: 72 h
Outline: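 SW620 cells in DMEM with 10% FBS received a range of compound concentrations for 72 h. Proliferation was quantified with MTS reagent. Seeding density was optimized so growth stayed logarithmic throughout treatment. Wells were run in quadruplicate, and comparisons used a t-test.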

p38γ = p38γ (Homo sapiens, UniProt P53778); assay: Z'-LYTE SelectScreen kinase profiling; assay type: biochemical
[13] = test system: MEK and ERK phosphorylation in ^V600DBRAF WM266.4 cells; assay: Western blotting of MAPK signaling; assay type: cell-based, human; details: 24 h
Outline: as §3

[14] = test system: ^T529N,V600EBRAF-expressing Ba/F3 cells; assay: DNA synthesis; assay type: cell-based; details: Mus musculus, BaF3, 24 h, read-out: growth (DNA synthesis) inhibition
Outline: as §5

Tolerability in mice = assay type: in vivo
^V600EBRAF in cells = details: cited from earlier work
[15] = test system: ^V600EBRAF purified kinase; details: cited from earlier work
[16] = female, BALB/cAnNCrl, mouse, plasma, iv, 2 mg/kg
[17] = continuous daily dosing 20 mg/kg in therapy experiments

Sequence of VEGFR2 (P35968 20-1356): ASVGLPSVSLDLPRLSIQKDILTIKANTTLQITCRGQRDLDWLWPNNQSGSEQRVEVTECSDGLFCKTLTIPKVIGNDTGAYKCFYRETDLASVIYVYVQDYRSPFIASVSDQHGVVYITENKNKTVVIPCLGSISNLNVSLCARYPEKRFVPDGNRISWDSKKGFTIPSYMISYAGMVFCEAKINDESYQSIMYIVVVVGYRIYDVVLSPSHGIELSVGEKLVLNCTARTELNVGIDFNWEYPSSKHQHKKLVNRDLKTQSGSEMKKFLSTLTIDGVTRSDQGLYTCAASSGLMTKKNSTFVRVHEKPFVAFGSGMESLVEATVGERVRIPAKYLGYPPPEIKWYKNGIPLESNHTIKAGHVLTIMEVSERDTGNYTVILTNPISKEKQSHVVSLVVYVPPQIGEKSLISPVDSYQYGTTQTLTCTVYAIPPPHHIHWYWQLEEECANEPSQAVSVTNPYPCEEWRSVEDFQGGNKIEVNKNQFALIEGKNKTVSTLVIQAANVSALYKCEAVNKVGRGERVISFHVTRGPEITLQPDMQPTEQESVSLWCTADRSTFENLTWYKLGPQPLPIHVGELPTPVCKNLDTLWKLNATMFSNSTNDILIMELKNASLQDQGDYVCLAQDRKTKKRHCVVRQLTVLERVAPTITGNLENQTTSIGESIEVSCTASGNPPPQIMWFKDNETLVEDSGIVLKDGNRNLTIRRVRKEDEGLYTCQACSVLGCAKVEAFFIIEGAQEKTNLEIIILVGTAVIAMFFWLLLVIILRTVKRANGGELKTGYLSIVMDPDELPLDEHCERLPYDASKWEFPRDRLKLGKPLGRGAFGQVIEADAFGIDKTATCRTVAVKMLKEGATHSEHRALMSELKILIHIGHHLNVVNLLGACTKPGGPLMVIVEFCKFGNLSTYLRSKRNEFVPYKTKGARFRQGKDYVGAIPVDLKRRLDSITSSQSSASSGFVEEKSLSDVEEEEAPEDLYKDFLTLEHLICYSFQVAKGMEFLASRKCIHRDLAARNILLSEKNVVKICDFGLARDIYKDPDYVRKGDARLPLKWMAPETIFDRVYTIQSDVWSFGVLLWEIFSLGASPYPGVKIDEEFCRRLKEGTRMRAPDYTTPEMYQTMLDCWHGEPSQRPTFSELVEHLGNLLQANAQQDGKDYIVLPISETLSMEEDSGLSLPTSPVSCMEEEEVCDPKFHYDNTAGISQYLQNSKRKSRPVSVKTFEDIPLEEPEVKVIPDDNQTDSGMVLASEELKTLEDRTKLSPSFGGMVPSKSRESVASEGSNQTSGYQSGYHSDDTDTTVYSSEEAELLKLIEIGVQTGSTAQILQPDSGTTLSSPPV
Sequence of CRAF (P04049 306-648 Y340D/Y341D limits assumed): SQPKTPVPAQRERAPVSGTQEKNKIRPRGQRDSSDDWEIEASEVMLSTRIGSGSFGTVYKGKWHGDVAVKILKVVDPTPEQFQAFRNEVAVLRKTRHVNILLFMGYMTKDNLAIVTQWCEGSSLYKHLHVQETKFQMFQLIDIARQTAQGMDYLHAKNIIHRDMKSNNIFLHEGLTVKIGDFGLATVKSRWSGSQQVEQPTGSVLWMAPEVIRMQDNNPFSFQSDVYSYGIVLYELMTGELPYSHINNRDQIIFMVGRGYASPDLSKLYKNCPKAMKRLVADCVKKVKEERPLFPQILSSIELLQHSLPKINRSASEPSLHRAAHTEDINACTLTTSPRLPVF

CSc1cc(Oc2ccnc3[nH]c(=O)cnc23)ccc1NC(=O)Nc1cc(C(C)(C)C)nn1-c1ccc(C)cc1 [Compound 1t, 1-(3-tert-butyl-1-p-tolyl-1H-pyrazol-5-yl)-3-(2-(methylthio)-4-(3-oxo-3,4-dihydropyrido[2,3-b]pyrazin-8-yloxy)phenyl)urea]
IC50 (VEGFR2): 1000 nM | fold less active against VEGFR2/KDR than against ^V600EBRAF (VEGFR2; SelectScreen Panel): more than 50 fold | IC50 (CRAF): 12 nM | inhibition of kinases in an 80 kinase panel (panel of 80 kinases): failed to inhibit most of the kinases | IC50 (SRC): 23 nM | IC50 (BRAF): 81 nM | fold less active against wildtype BRAF than against ^V600EBRAF (BRAF; SelectScreen Panel): more than 6 fold | increase in MEK phosphorylation [1]: 2 fold | concentration at 18 h (Pharmacokinetics in mice; female, BALB/cAnNCrl, mouse, femoral muscle): > 3 µM | clearance (Pharmacokinetics in mice; [16]): 0.00667 mL/min | half-life (Pharmacokinetics in mice; [16]): 6.8 h | concentration at 18 h (Pharmacokinetics in mice; female, BALB/cAnNCrl, mouse, plasma): > 19 µM | plasma concentration relative to average GI50 for BRAF mutant cancer cell lines (Pharmacokinetics in mice; mice): over 100 fold | IC50 (PDGFRα): 439 nM | growth inhibition [2]: relatively ineffective | IC50 (p38α): 285 nM | growth inhibition [3]: inhibits the growth | IC50 (^V600EBRAF): 13 nM | sensitivity relative to the other BRAF/RAS wildtype cells (SKMEL23 cells): considerably more sensitive | MEK and ERK phosphorylation / cyclin D1 response [4]: no such responses are observed | inhibition of DNA synthesis [5]: profound inhibition | tumor growth inhibition [6]: No inhibition of tumor growth | IC50 (KIT): > 10000 nM | IC50 (FGFR1): 2580 nM | tumor growth inhibition [7]: 50% | inhibition at 1 µM [8]: 96% | inhibition of ^T529N,V600EBRAF kinase activity (^T529N,V600EBRAF): not inhibited | effect on MEK and ERK phosphorylation [9]: profound increase | IC50 (PDGFRβ): 2430 nM | IC50 (RET): 4860 nM | sensitivity relative to the majority of the other BRAF mutant cell lines [10]: less sensitive | IC50 (LCK): 6 nM | inhibition of MEK phosphorylation [11]: observed | IC50 (VEGFR1): 5160 nM | IC50 (MET): > 10000 nM | IC50 (COT): > 10000 nM | cellular potency relative to inhibition of recombinant ^V600EBRAF in vitro [12]: approximately 4 fold | effect on proliferation (SW620 cells): small increase in proliferation | IC50 (p38γ): 1020 nM | concentration inhibiting MEK and ERK phosphorylation [13]: 10 to 100 nM | inhibition at 1 µM [14]: 21% | adverse effects / body weight (Tolerability in mice; 10 and 20 mg/kg/d p.o. for 4 d, body weight monitored a further 27 d): No adverse effects were observed | body weight loss (Tolerability in mice; [17]): less than 10% | deaths (Tolerability in mice; [17]): does not cause any deaths

CNC(=O)c1cc(Oc2ccc(NC(=O)Nc3ccc(Cl)c(C(F)(F)F)c3)cc2)ccn1 [sorafenib]
activity against ^V600EBRAF in cells (^V600EBRAF in cells): 2 to 5 µM | fold less active in cells than against the purified kinase (^V600EBRAF in cells): approximately 100 fold | activity against the purified kinase in vitro [15]: 40 nM
